These results are taken from ChEMBL document CHEMBL1151267, “Nematicidal epipolysulfanyldioxopiperazines from Gliocladium roseum” (2005).

Holding throughout (type): functional
Common to all, as to conditions: read-out: ED50 (the source's name)

In one assay the test system is Panagrellus redivivus. The assay can be described thus: Antinematodal activity against Panagrellus redivivus after 24 hrs by microscopy. In short, it runs like this: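 P. redivivus were kept in aseptic liquid Basal Heme medium at room temperature and subcultured before testing. Worms were suspended in physiological saline and diluted to 20-25 per 48 μL aliquot, with triplicate wells per treatment. 2 μL of 50% DMSO, alone or with compound, was added. Plates were covered and humidified, and mortality was scored microscopically at 24 h.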

For another assay, the system named is Caenorhabditis elegans. The assay can be described thus: Antinematodal activity against Caenorhabditis elegans after 24 hrs by microscopy. In outline:
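C. elegans were grown on NG agar carrying an E. coli strain, kept at room temperature and subcultured before the assay. Worms in physiological saline were diluted to 20-25 per 48 μL, with three wells per treatment. Each well received 2 μL of 50% DMSO or 50% DMSO containing compound. Plates were covered in a humid chamber, and dead worms were counted by microscopy after 24 h.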

Assay [1] deals with Bursaphelenchus xylophilus. The assay can be described thus: Antinematodal activity against Bursaphelenchus xylophilus after 24 hrs by microscopy. In outline:
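B. xylophilus were grown on PDB agar carrying Botrytis cinerea, kept at room temperature and subcultured before the assay. They were diluted in physiological saline to 20-25 worms per 48 μL and dispensed into three wells per treatment. 2 μL of 50% DMSO, with or without compound, was added. Plates were covered and held in a humid chamber. Dead worms were counted microscopically at 24 h.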

≈ marks a conversion by molar mass, not a printed value.

For `CC[C@@]12SS[C@]3(C(=O)N1C)[C@@H](O)[C@]1([C@@]45c6ccccc6N[C@@H]4N4C(=O)[C@@]6(C)SS[C@]4(C(=O)N6C)[C@H]5O)c4ccccc4N[C@@H]1N3C2=O`, the EC50 in the assay with Panagrellus redivivus is 80 µg/mL (≈ 113 µM); with Caenorhabditis elegans it was 50 µg/mL (≈ 70.3 µM); in assay [1], greater than 400 µg/mL.
The like results for `CN1C(=O)[C@@]23C[C@]4([C@@]56c7ccccc7N[C@@H]5N5C(=O)[C@@]7(C)SS[C@]5(C(=O)N7C)[C@H]6O)c5ccccc5N[C@@H]4N2C(=O)[C@]1(C)SS3` were, in that order, 40 µg/mL (≈ 58.7 µM), 10 µg/mL (≈ 14.7 µM) and greater than 400 µg/mL.
In the same order, the values of `CN1C(=O)[C@]23SSS[C@]1(C)C(=O)N2[C@H]1Nc2ccccc2[C@@]1([C@@]12c4ccccc4N[C@@H]1N1C(=O)[C@@]4(C)SS[C@]1(C(=O)N4C)[C@H]2O)[C@@H]3O` [GLIOCLADINE A] are 50 µg/mL (≈ 68.6 µM), 25 µg/mL (≈ 34.3 µM) and greater than 400 µg/mL.
The like results for `CN1C(=O)C23SSSS[C@]1(C)C(=O)N2[C@H]1Nc2ccccc2[C@@]1([C@@]12c4ccccc4N[C@@H]1N1C(=O)[C@@]4(C)SS[C@]1(C(=O)N4C)[C@H]2O)[C@@H]3O` [GLIOCLADINE B] were, in that order, 25 µg/mL (≈ 32.9 µM), 30 µg/mL (≈ 39.4 µM) and greater than 400 µg/mL.
On to `CN1C(=O)[C@]23SS[C@]1(C)C(=O)N2[C@H]1Nc2ccccc2[C@@]1(c1c[nH]c2ccccc12)[C@@H]3O` [GLIOCLADINE C], for which the EC50 with Panagrellus redivivus is 250 µg/mL (≈ 538 µM); in the assay with Caenorhabditis elegans, 200 µg/mL (≈ 431 µM); in assay [1], greater than 400 µg/mL.
In the same order, the values of `CN1C(=O)[C@]23SSS[C@]1(C)C(=O)N2[C@H]1Nc2ccccc2[C@@]1(c1c[nH]c2ccccc12)[C@@H]3O` [GLIOCLADINE D] are 250 µg/mL (≈ 503 µM), 200 µg/mL (≈ 403 µM) and greater than 400 µg/mL.
Take `CN1C(=O)[C@]23SSSS[C@]1(C)C(=O)N2[C@H]1Nc2ccccc2[C@@]1(c1c[nH]c2ccccc12)[C@@H]3O` [GLIOCLADINE E]: the EC50 was 250 µg/mL (≈ 473 µM) in the assay on Panagrellus redivivus, 200 µg/mL (≈ 378 µM) in the assay with Caenorhabditis elegans and greater than 400 µg/mL in assay [1].
In the same order, the values of `CN1C(=O)[C@]23SS[C@@]1(C)C(=O)N2[C@H]1Nc2ccccc2[C@@]1([C@@]12c4ccccc4N[C@@H]1N1C(=O)[C@@]4(C)SS[C@]1(C(=O)N4C)[C@H]2O)[C@@H]3O` [VERTICILLIN A] are 80 µg/mL (≈ 115 µM), 30 µg/mL (≈ 43.1 µM) and greater than 400 µg/mL.
